Source: ChEMBL document CHEMBL4152269, “New N-phenylpyrrolamide DNA gyrase B inhibitors: Optimization of efficacy and antibacterial activity” (Eur J Med Chem, 2018)
In brackets after ≈: the same amount, converted by molar mass. Activity calls are given as the source filed them. The rule behind the calls is not given here.

Legend:
HUVEC = test: Cytotoxicity against HUVEC assessed as reduction in cell proliferation after 72 hrs by MTS assay; assay type: cell-based; settings: Homo sapiens
How it was run: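 MTS assay in HUVEC grown in Eagle's MEM with 2 mM L-glutamine, penicillin/streptomycin and 10% FBS, at 37 °C under 5% CO2. Cells seeded at 2000 per well, attached for 24 h, then exposed to six compound concentrations (0.5% DMSO final) for 72 h. Reagent added for 3 h before reading A490. IC50 derived against DMSO-treated cells; triplicate wells, two repeats.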

[1] = biological target: DNA gyrase subunit B (Staphylococcus aureus) (UniProt P0A0K8); test: Inhibition of Staphylococcus aureus DNA gyrase B assessed as residual activity at 1 uM preincubated for 10 mins followed by ATP addition measured after 30 mins by purine nucleoside phosphorylase enzyme coupled spectrophotometric method relative to control
Sequence of DNA gyrase subunit B (Staphylococcus aureus) (P0A0K8 2-644 limits assumed): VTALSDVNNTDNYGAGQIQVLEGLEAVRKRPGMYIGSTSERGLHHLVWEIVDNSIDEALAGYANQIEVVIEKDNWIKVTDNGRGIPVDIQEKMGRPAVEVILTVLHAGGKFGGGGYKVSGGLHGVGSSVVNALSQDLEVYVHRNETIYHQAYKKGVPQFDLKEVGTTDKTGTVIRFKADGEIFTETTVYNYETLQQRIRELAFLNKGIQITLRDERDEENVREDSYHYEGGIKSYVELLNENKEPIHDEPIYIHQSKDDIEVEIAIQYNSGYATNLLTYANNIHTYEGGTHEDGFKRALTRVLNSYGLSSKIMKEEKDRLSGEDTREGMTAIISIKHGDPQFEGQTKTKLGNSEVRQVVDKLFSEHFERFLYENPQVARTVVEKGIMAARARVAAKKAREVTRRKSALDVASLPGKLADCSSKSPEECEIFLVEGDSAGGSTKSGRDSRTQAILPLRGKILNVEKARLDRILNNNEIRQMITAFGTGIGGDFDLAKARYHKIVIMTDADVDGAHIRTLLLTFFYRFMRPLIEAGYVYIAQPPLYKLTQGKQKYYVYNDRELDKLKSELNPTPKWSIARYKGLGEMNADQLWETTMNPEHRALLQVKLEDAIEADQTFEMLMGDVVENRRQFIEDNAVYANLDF

Staphylococcus aureus [2] = test: (§1) Inhibition of Staphylococcus aureus topoisomerase-4 assessed as residual activity at 1 uM preincubated for 10 mins followed by ATP addition measured after 30 mins by purine nucleoside phosphorylase enzyme coupled spectrophotometric method relative to control
Staphylococcus aureus [3] = test: Growth inhibition of Staphylococcus aureus ATCC 25923 at 50 uM after 24 hrs by broth microdilution method relative to control; assay type: functional; settings: ATCC 25923, 24 h, read-out: GI
Enterococcus faecalis [4] = test: Growth inhibition of Enterococcus faecalis ATCC 29212 at 50 uM after 24 hrs by broth microdilution method relative to control; assay type: functional; settings: ATCC 29212, 24 h, read-out: GI
Escherichia coli [5] = test: Growth inhibition of Escherichia coli ATCC 25922 at 50 uM after 24 hrs by broth microdilution method relative to control; assay type: functional; settings: ATCC 25922, 24 h, read-out: GI
Pseudomonas aeruginosa = test: Growth inhibition of Pseudomonas aeruginosa ATCC 27853 at 50 uM after 24 hrs by broth microdilution method relative to control; assay type: functional; settings: ATCC 27853, 24 h, read-out: GI
DNA gyrase subunit B [6] = biological target: DNA gyrase subunit B (Escherichia coli, UniProt P0AES6); test: Inhibition of Escherichia coli DNA gyrase by supercoiling assay
DNA gyrase subunit B [7] = biological target: DNA gyrase subunit B (Staphylococcus aureus, UniProt P0A0K8); test: Inhibition of Staphylococcus aureus DNA gyrase B preincubated for 10 mins followed by ATP addition measured after 30 mins by purine nucleoside phosphorylase enzyme coupled spectrophotometric method
Sequence of DNA gyrase subunit B (Staphylococcus aureus, UniProt P0A0K8) (P0A0K8 whole entry): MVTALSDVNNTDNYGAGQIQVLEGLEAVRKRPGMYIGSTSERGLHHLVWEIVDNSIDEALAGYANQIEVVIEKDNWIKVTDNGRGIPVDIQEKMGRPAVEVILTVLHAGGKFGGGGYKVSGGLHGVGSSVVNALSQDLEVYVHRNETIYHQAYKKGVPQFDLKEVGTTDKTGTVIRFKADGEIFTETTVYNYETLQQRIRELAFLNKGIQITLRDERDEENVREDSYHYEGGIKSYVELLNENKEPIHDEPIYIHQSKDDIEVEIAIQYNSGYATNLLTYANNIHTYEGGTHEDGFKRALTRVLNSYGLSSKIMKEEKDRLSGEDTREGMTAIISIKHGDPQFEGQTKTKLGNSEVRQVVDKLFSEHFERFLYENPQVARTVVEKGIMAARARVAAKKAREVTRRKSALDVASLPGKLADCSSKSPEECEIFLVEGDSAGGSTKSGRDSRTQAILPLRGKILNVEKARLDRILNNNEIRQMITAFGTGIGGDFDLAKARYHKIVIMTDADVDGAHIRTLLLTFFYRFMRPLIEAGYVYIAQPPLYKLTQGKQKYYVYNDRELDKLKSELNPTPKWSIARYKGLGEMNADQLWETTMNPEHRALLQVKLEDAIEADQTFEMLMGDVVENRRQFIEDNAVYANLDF

Escherichia coli [8] = test: as §1, with “Escherichia coli C-terminal His6-tagged” for “Staphylococcus aureus”, “topoisomerase-4 expressed in Escherichia coli BL21(DE3)” for “topoisomerase-4”
[9] = Inhibition of Staphylococcus aureus topoisomerase-4 assessed as residual activity preincubated for 10 mins followed by ATP addition measured after 30 mins by purine nucleoside phosphorylase enzyme coupled spectrophotometric method
Escherichia coli [10] = test: Growth inhibition of tolC deficient Escherichia coli JW5503 at 50 uM after 24 hrs by broth microdilution method relative to control; assay type: functional; settings: JW5503, 24 h, read-out: GI
Escherichia coli [11] = test: Growth inhibition of lpxC deficient Escherichia coli JD17464 at 50 uM after 24 hrs by broth microdilution method relative to control; assay type: functional; settings: JD17464, 24 h, read-out: GI
Staphylococcus aureus [12] = test: Antibacterial activity against Staphylococcus aureus ATCC 25923 after 18 hrs by broth microdilution method; assay type: functional; settings: ATCC 25923, 18 h
Enterococcus faecalis [13] = test: Antibacterial activity against Enterococcus faecalis ATCC 29212 after 18 hrs by broth microdilution method; assay type: functional; settings: ATCC 29212, 18 h
Escherichia coli [14] = test: Antibacterial activity against tolC deficient Escherichia coli JW5503 after 18 hrs by broth microdilution method; assay type: functional; settings: JW5503, 18 h
[15] = Inhibition of Escherichia coli C-terminal His6-tagged topoisomerase-4 expressed in Escherichia coli BL21(DE3) preincubated for 10 mins followed by ATP addition measured after 30 mins by purine nucleoside phosphorylase enzyme coupled spectrophotometric method
Staphylococcus aureus [16] = test: Antibacterial activity against Staphylococcus aureus ATCC 29213 after 18 hrs by broth microdilution method; assay type: functional; settings: ATCC 29213, 18 h
How it was run: (§2)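 EUCAST/ISO 20776-1 broth microdilution using 12-step serial dilutions in cation-adjusted Mueller-Hinton II broth. About 5 × 10^4 bacteria were inoculated per well and incubated at 37 °C, shaken at 300 rpm, for 18 h. Growth was read as OD600. MIC is the lowest concentration giving background-normalized OD600 below 0.05, from 3 replicates.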

Staphylococcus aureus [17] = test: Antibacterial activity against methicillin-resistant Staphylococcus aureus ATCC 43300 after 18 hrs by broth microdilution method; assay type: functional; settings: ATCC 43300, 18 h
Escherichia coli [18] = test: Antibacterial activity against Escherichia coli ATCC 25922 up to 50 uM after 18 hrs by broth microdilution method; assay type: functional, organism-based
How it was run: (§3)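 Broth microdilution per EUCAST/ISO 20776-1:2006: 12-step serial dilutions of compound in cation-adjusted Mueller-Hinton II broth, about 5 × 10^4 bacteria per well, 37 °C with shaking at 300 rpm, OD600 read after 18 h. MIC is the lowest concentration with background-normalized OD600 below 0.05, i.e. no visible growth; 3 replicates. Top concentration 50 μM.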

Escherichia coli [19] = test: Antibacterial activity against Escherichia coli MG1655 up to 50 uM after 18 hrs by broth microdilution method; assay type: functional, organism-based; settings: K-12 substr. MG1655; how it was run: as §3
Escherichia coli [20] = test: Antibacterial activity against Escherichia coli BW25113 up to 50 uM after 18 hrs by broth microdilution method; assay type: functional, organism-based; how it was run: as §3
Escherichia coli [21] = test: Antibacterial activity against tolC deficient Escherichia coli BW25113 up to 50 uM after 18 hrs by broth microdilution method; assay type: functional, organism-based; how it was run: as §3
Escherichia coli [22] = test: Antibacterial activity against acrB deficient Escherichia coli BW25113 up to 50 uM after 18 hrs by broth microdilution method; assay type: functional, organism-based; how it was run: as §3
Escherichia coli [23] = test: Antibacterial activity against dapF deficient Escherichia coli BW25113 up to 50 uM after 18 hrs by broth microdilution method; assay type: functional, organism-based; how it was run: as §3
Escherichia coli [24] = test: Antibacterial activity against mrcB deficient Escherichia coli BW25113 up to 50 uM after 18 hrs by broth microdilution method; assay type: functional, organism-based; how it was run: as §2
Escherichia coli [25] = test: Antibacterial activity against surA deficient Escherichia coli BW25113 up to 50 uM after 18 hrs by broth microdilution method; assay type: functional, organism-based; how it was run: as §3
Escherichia coli [26] = test: Antibacterial activity against Escherichia coli ATCC 25922 after 18 hrs in presence of efflux pump inhibitor PAbetaN by broth microdilution method; assay type: functional; settings: ATCC 25922, 18 h
How it was run: as §2, with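 “Efflux pump inhibitor PAβN was added to EUCAST/ISO” for “EUCAST/ISO”, “h, then” for “h. Growth was”, “at” for “as”, “with” for “giving”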

Escherichia coli [27] = test: Antibacterial activity against Escherichia coli MG1655 after 18 hrs in presence of efflux pump inhibitor PAbetaN by broth microdilution method; assay type: functional; settings: K-12 substr. MG1655, 18 h
How it was run: as §2, with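 “Efflux pump inhibitor PAβN was added to EUCAST/ISO” for “EUCAST/ISO”, “h, then” for “h. Growth was”, “at” for “as”, “with” for “giving”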

Escherichia coli [28] = test: Antibacterial activity against Escherichia coli BW25113 up to 20 uM after 18 hrs in presence of efflux pump inhibitor PAbetaN by broth microdilution method; assay type: functional, organism-based
Escherichia coli [29] = test: Antibacterial activity against dapF deficient Escherichia coli BW25113 up to 20 uM after 18 hrs in presence of efflux pump inhibitor PAbetaN by broth microdilution method; assay type: functional, organism-based
How it was run: (§4)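 Same EUCAST broth microdilution in cation-adjusted Mueller-Hinton II broth, 12-step compound dilutions, about 5 × 10^4 bacteria per well, 37 °C, 300 rpm, OD600 at 18 h. Parental and mutant strains were co-treated with the efflux pump inhibitor PAβN. MIC taken as normalized OD600 below 0.05; 3 replicates.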

Escherichia coli [30] = test: Antibacterial activity against mrcB deficient Escherichia coli BW25113 up to 20 uM after 18 hrs in presence of efflux pump inhibitor PAbetaN by broth microdilution method; assay type: functional, organism-based; how it was run: as §4
Escherichia coli [31] = test: Antibacterial activity against surA deficient Escherichia coli BW25113 after 18 hrs in presence of efflux pump inhibitor PAbetaN by broth microdilution method; assay type: functional; settings: BW25113, 18 h
How it was run: as §2, with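 “Efflux pump inhibitor PAβN was added to EUCAST/ISO” for “EUCAST/ISO”, “h, then” for “h. Growth was”, “at” for “as”, “with” for “giving”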

Escherichia coli [32] = test: Antibacterial activity against Escherichia coli MG1655 harboring NOG R136C mutant up to 50 uM after 18 hrs in presence of efflux pump inhibitor PAbetaN by broth microdilution method; assay type: functional, organism-based; settings: K-12 substr. MG1655
[33] = Cytotoxicity against human HepG2 cells assessed as cell proliferation at 50 uM after 72 hrs by MTS assay relative to control; assay type: cell-based; settings: read-out: Activity
How it was run: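 MTS assay in HepG2 grown in Eagle's MEM with 2 mM L-glutamine, penicillin/streptomycin and 10% FBS, at 37 °C under 5% CO2. Cells seeded at 2000 per well and attached for 24 h. Compound added at 50 μM (0.5% DMSO final) for 72 h, then reagent for 3 h and A490 read. […] Triplicate wells, two repeats, Welch's t-test.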

Staphylococcus aureus [34] = test: Antibacterial activity against Staphylococcus aureus; assay type: functional
[35] = Inhibition of Escherichia coli topoisomerase-4

COc1cc([C@@H]2c3cc4c(cc3[C@@H](O[C@@H]3O[C@@H]5CO[C@@H](C)O[C@H]5[C@H](O)[C@H]3O)[C@H]3COC(=O)[C@H]23)OCO4)cc(OC)c1O [ETOPOSIDE]
IC50 (HUVEC): 5.21 µM

CC(C)Oc1cc(NC(=O)c2cc(Br)c(Br)[nH]2)ccc1C(=O)NCC(=O)O
Activity [1]: 85% | Activity (Staphylococcus aureus [2]): 96% | inhibition of growth at 50 µM (Staphylococcus aureus [3]): 13% | inhibition of growth at 50 µM (Enterococcus faecalis [4]): 14% | inhibition of growth at 50 µM (Escherichia coli [5]): 9% | inhibition of growth at 50 µM (Pseudomonas aeruginosa): -8% | IC50 (DNA gyrase subunit B [6]): 0.4 µM

COC(=O)[C@H](C)NC(=O)c1ccc(NC(=O)c2[nH]c(C)c(Cl)c2Cl)c(OCCN)c1
IC50 (DNA gyrase subunit B [7]): 0.39 µM | Activity (Escherichia coli [8]): 89% | IC50 [9]: 3.7 µM | inhibition of growth at 50 µM (Staphylococcus aureus [3]): 82% | inhibition of growth at 50 µM (Enterococcus faecalis [4]): 100% | inhibition of growth at 50 µM (Escherichia coli [5]): 67% | inhibition of growth at 50 µM (Pseudomonas aeruginosa): 35% | inhibition of growth at 50 µM (Escherichia coli [10]): 100% | inhibition of growth at 50 µM (Escherichia coli [11]): 47% | MIC90 (Staphylococcus aureus [12]): 50 µM (≈ 22.9 µg/mL) | MIC90 (Enterococcus faecalis [13]): 25 µM (≈ 11.4 µg/mL) | MIC90 (Escherichia coli [14]): 25 µM (≈ 11.4 µg/mL) | IC50 (DNA gyrase subunit B [6]): 0.034 µM

Cc1[nH]c(C(=O)Nc2ccc(C(=O)N[C@@H](C)c3n[nH]c(=O)o3)cc2OC(C)C)c(Cl)c1Cl
IC50 [15]: 11 µM | IC50 [9]: 12 µM | inhibition of growth at 50 µM (Staphylococcus aureus [3]): 100% | inhibition of growth at 50 µM (Enterococcus faecalis [4]): 97% | inhibition of growth at 50 µM (Escherichia coli [5]): 5% | inhibition of growth at 50 µM (Pseudomonas aeruginosa): -1% | inhibition of growth at 50 µM (Escherichia coli [10]): 51% | inhibition of growth at 50 µM (Escherichia coli [11]): 0% | MIC90 (Enterococcus faecalis [13]): 1.56 µM (≈ 0.752 µg/mL) | MIC90 (Staphylococcus aureus [16]): 4.17 µM (≈ 2.01 µg/mL) | MIC90 (Staphylococcus aureus [17]): 3.13 µM (≈ 1.51 µg/mL) | Activity (Escherichia coli [18]): inactive | Activity (Escherichia coli [19]): inactive | Activity (Escherichia coli [20]): inactive | Activity (Escherichia coli [21]): inactive | Activity (Escherichia coli [22]): inactive | Activity (Escherichia coli [23]): inactive | Activity (Escherichia coli [24]): inactive | Activity (Escherichia coli [25]): inactive | MIC90 (Escherichia coli [26]): 4.6 µM | MIC90 (Escherichia coli [27]): 10.2 µM | Activity (Escherichia coli [28]): inactive | Activity (Escherichia coli [29]): inactive | Activity (Escherichia coli [30]): inactive | MIC90 (Escherichia coli [31]): 13.8 µM | Activity (Escherichia coli [32]): inactive | viability at 72 h, 50 µM [33]: 85% | IC50 (HUVEC): 40.7 µM

CNc1cc(F)cc2c1[nH]c1nc(Oc3cnc(C)nc3)nc(N3C[C@H]4CCN[C@H]4C3)c12
MIC (Staphylococcus aureus [34]): 0.06 µg/mL (≈ 0.138 µM) | Ki [35]: < 0.0001 µM
